An excerpt weighted towards active compounds, which were near 1.2% of everything screened.
PERK inh: human PERK inhibition, primary cell-based screen. Q9NZJ5. CHO PERK-DD fusion, SEAP luminescence translation reporter. inhibition, % at 5.6 µM. 220,000 tested, 0.17% active. AID 1416;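 active means inhibition above the mean inhibition of all tested compounds plus 3 SD, set separately per screening campaign, cut at about 2.9% in these data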;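 further: PERK kinase domain activated by AP20187 dimerizer at 100 nM; 0% = DMSO with dimerizer and 100% = rapamycin at 8.4 µM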
Target sequence (Q9NZJ5 whole entry, looked up, the tested form may be a part): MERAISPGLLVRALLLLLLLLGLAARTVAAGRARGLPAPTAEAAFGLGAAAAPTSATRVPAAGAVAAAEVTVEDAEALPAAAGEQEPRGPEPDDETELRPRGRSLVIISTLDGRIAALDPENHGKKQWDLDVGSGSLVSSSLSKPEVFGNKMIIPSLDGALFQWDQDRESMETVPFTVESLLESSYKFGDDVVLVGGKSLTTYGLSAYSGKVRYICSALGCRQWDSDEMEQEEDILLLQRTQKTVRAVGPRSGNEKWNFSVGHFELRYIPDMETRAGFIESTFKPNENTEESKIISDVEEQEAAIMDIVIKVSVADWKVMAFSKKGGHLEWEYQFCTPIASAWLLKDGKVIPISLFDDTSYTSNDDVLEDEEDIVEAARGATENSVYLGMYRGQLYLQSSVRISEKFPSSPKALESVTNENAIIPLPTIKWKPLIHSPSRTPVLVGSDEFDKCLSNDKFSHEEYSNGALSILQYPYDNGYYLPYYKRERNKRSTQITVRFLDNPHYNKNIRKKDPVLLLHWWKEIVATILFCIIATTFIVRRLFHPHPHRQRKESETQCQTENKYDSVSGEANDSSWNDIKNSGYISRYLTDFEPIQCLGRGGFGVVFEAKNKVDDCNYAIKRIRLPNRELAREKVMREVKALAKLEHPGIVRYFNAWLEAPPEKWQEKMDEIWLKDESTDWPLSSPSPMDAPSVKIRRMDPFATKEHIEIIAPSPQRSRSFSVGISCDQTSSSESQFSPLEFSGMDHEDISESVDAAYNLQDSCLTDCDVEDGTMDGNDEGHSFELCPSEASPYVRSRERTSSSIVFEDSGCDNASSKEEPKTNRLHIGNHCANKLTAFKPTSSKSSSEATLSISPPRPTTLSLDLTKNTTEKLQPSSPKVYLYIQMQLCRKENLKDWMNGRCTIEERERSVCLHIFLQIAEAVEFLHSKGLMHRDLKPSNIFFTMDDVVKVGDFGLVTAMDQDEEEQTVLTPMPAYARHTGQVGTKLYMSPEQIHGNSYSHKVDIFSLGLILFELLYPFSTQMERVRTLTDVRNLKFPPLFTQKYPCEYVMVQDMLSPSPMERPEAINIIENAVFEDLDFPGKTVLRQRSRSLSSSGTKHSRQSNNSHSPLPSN
HKDC1 inhibitor: inhibitors of human hexokinase HKDC1. 340,000 tested, 0.16% active. recombinant HKDC1, G6PDH/diaphorase resazurin coupled fluorescence. inhibition, % at 20 µM;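 active means inhibition above about 35% when tested at 20 µM, limit read from the data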;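 further: plate controls were DMSO wells with enzyme for no effect and DMSO wells lacking enzyme for full effect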
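Incubation: 90 min at room temperature in dark / Material: recombinant HKDC1 (HK5) hexokinase enzyme, produced in-house / Quantity: enzyme 5 µg/mL final / Compound: one dose of 20 µM, 1% DMSO / Reagent: glucose and ATP substrates / Buffer or medium: Tris pH 8.0 buffer with MgCl2, Tween-20, BSA, BME / Technique: resorufin fluorescence at 613 nm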
Dynein transport: dynein cargo transport inhibition | 3617.4 mouse cells, GR-EGFP nuclear translocation imaging; test concentration mostly 20 µM; stimulated with dexamethasone, 1 µM; stronger effect = lower value | z-score, hits read low | 220,000 tested, 0.47% active | AID 1381;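 active means plate z-score of nuclear minus cytoplasmic receptor signal below a set negative limit, without overly bright fluorescence or cell loss, cut at about -3.5 in these data, passing the limit was not always enough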;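 further: z-score of nuclear minus cytoplasmic ring GR-EGFP intensity difference per well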
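Medium: Induction medium lacking tetracycline, stripped serum | Probe or stimulus: 1.0 µM final dexamethasone stimulus | Schedule: 48 h induction, then 1 h compound, then 30 min agonist, 37 °C | Signal: Automated 10x imaging of fixed Hoechst-stained cells | Evaluation: Per-cell GR-EGFP intensity, nucleus versus surrounding cytoplasmic ring, well-averaged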
HSV replic up: increases HSV replication in cells; HSV replication augmentation in cells, fold increase; 220,000 tested, 0.005% active; maximum fold increase; in the data active means maximum fold increase above about 1.5; inconclusive means no clear call, values can overlap the other calls; tested in PC3 cells
TbHK1 inh: T. brucei hexokinase 1 inhibition; recombinant TbHK1, G6PDH-coupled NADH A340; 220,000 tested, 0.11% active; AID 1430; inhibition, % at 10 µM;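 active means inhibition of 50% or more in the single-dose primary screen; inactive means inhibition below 50%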
Autophagy mod: alters autophagy in cells | MEF GFP-LC3 puncta imaging; test concentration mostly 10 µM | calls only at 10 µM (by protocol) | 190,000 tested, 0.98% active | AID 463193;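 active means percentage of spot-positive cells more than 3 SD above its plate mean, without a fluorescence outlier flag or 80% toxicity; inconclusive means no clear call, values can overlap the other calls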;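 further: spot-positive cell cutoff set from DMSO-treated cells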
* marks the source's active call; other numbers are inactive results.

Screening COC(=O)c1ccc(OCCOc2ccc(C(=O)OC)cc2)cc1 returned PERK inh 3.5*, HKDC1 inhibitor -2, Dynein transport -1, HSV replic up inactive, TbHK1 inh -5 and Autophagy mod inactive.
Cc1ccc(-c2cc(NC(=O)CCl)n(-c3ccccc3)n2)cc1 was read as PERK inh 0, HKDC1 inhibitor 19, Dynein transport -2.2, TbHK1 inh -3 and Autophagy mod active.
`COc1cc(Cn2c(-c3nonc3N)nc3ccccc32)ccc1C` gave PERK inh 0, HKDC1 inhibitor 3, Dynein transport -0.9, HSV replic up inactive, TbHK1 inh -15 and Autophagy mod active.
Screening Cc1c(Cl)cccc1NC(=S)N1CCc2ccccc2C1 returned PERK inh 3, HKDC1 inhibitor -1, Dynein transport 0.98, HSV replic up inactive, TbHK1 inh 2 and Autophagy mod inactive.
COCCN(Cc1nc2ccccc2c(=O)[nH]1)C(=O)COc1ccccc1-c1ccccc1 was read as HKDC1 inhibitor 7.
Screening COc1cc(/C=C/C(=O)N2C(=O)c3cccc(N)c3C2=O)cc(OC)c1OC returned PERK inh 1, HKDC1 inhibitor 1, Dynein transport -0.32, HSV replic up inactive, TbHK1 inh -15 and Autophagy mod inactive.
For Cc1csc(SC(C)C(=O)Nc2ccccc2C)n1 (configuration not stated) the results were HKDC1 inhibitor 3.
O=C(N/N=C\c1cc([N+](=O)[O-])ccc1N1CCCC1)c1ccccn1 was read as PERK inh 0, HKDC1 inhibitor -14, Dynein transport -0.28, HSV replic up inactive, TbHK1 inh -10 and Autophagy mod inactive.
Screening CN(C)C(CNC(=O)c1ccc(S(=O)(=O)N(C)C)cc1)Cc1ccccc1 (configuration not stated) returned PERK inh 0, HKDC1 inhibitor 4, Dynein transport -0.55, HSV replic up inactive, TbHK1 inh 4 and Autophagy mod active.
Screening CC1(C)Cc2c(sc(NC(=O)C(=O)N3CCCCC3)c2C(=O)O)CO1 returned HKDC1 inhibitor -5.
For COc1cc(C2C(C#N)=C(N)Oc3cc(O)ccc32)cc(OC)c1OC (configuration not stated) the results were PERK inh 1, HKDC1 inhibitor -8, Dynein transport -0.84, HSV replic up inactive, TbHK1 inh 1 and Autophagy mod active.
`Cc1cc(/C=C\c2ccc3cc(N(C)C)ccc3[n+]2C)c(C)n1-c1ccccc1` gave HKDC1 inhibitor 37*.
CCN1C(=O)[C@H]2[C@H]3CN=C(SCc4ccc(C)cc4)N3[C@@](CC)(C(=O)OC)[C@H]2C1=O was read as HKDC1 inhibitor 5.
For CC1(C)CC(=O)C=C(NCCO)C1 the results were PERK inh 3.1*, HKDC1 inhibitor -3, Dynein transport 0.17, HSV replic up inactive, TbHK1 inh 3 and Autophagy mod inactive.
Cc1cccc(N2C(=O)CC(Sc3ncn[nH]3)C2=O)c1 (configuration not stated) was read as PERK inh 1, HKDC1 inhibitor 1, Dynein transport -0.98, HSV replic up inactive, TbHK1 inh -2 and Autophagy mod inactive.
`Cc1ccccc1NC(=S)NCCO` gave PERK inh 0, HKDC1 inhibitor -5, Dynein transport 0.74, HSV replic up inactive, TbHK1 inh -8 and Autophagy mod active.
`CCOc1cccc(C(=O)Nc2cccc(-c3nnc(-c4ccc(C)cc4)o3)c2)c1` gave PERK inh 0, HKDC1 inhibitor -5, Dynein transport -0.23, HSV replic up inactive, TbHK1 inh -13 and Autophagy mod active.
`O=C(COC(=O)/C=C/c1cccc(C(F)(F)F)c1)NC1CCS(=O)(=O)C1` (configuration not stated) gave HKDC1 inhibitor -3.
CC(=O)Oc1ccc(N2C(=O)C3C4C=CC(CO)(O4)C3C2=O)cc1 (configuration not stated) was read as PERK inh 1, HKDC1 inhibitor -6, Dynein transport 0.033, HSV replic up inactive, TbHK1 inh 0 and Autophagy mod inactive.
For O=c1[nH]c(Sc2ccc([N+](=O)[O-])cc2[N+](=O)[O-])nc2ccccc12 the results were HKDC1 inhibitor 26.
Screening O=C(NC1CCCCC1)c1nn2c(C(F)(F)F)cc(-c3ccco3)nc2c1Br returned PERK inh 1, HKDC1 inhibitor -5, Dynein transport 0.24, HSV replic up inactive, TbHK1 inh -1 and Autophagy mod active.
Screening C[C@H](NS(=O)(=O)c1ccc(Cl)cc1)C(=O)OCC(=O)Nc1cc(S(=O)(=O)N2CCOCC2)ccc1Cl returned HKDC1 inhibitor -4.
Screening COc1ccc(/C=C2\C(=O)ON=C2c2ccccc2)cc1 returned HKDC1 inhibitor 6.
Screening O=C(CSc1nccc(=O)[nH]1)Nc1ccc2c(c1)OCCO2 returned PERK inh 1, HKDC1 inhibitor -8, Dynein transport 2.1, HSV replic up inactive, TbHK1 inh -2 and Autophagy mod inactive.
Screening COc1ccc(C2C(C#N)=C(N)N3C(=C2C#N)Sc2ccccc23)cc1 (configuration not stated) returned PERK inh 0, Dynein transport -0.14, HSV replic up inconclusive, TbHK1 inh 4 and Autophagy mod active.
`COc1ccc(S(=O)(=O)N2CCOC2CNC(=O)C(=O)NCCc2ccc(OC)c(OC)c2)cc1` (configuration not stated) gave PERK inh -1, HKDC1 inhibitor 3, Dynein transport 0.33, HSV replic up inactive, TbHK1 inh 3 and Autophagy mod active.
Screening COc1ccccc1NC(=O)CSc1nnc(CCC(=O)Nc2ccccc2F)n1C returned PERK inh 3.9*, HKDC1 inhibitor -3, Dynein transport -0.24, HSV replic up inactive and TbHK1 inh -15.
Screening CCOc1ccc(-n2c(N)c(-c3nc4ccccc4n3C)c3nc4ccccc4nc32)cc1 returned PERK inh 0, HKDC1 inhibitor -2, Dynein transport -0.2, HSV replic up inactive, TbHK1 inh -5 and Autophagy mod active.
Screening CCCCCC(=O)Nc1ccc2oc(-c3cncc(Br)c3)nc2c1 returned PERK inh 0, HKDC1 inhibitor -7, Dynein transport 2.2, HSV replic up inactive, TbHK1 inh 1 and Autophagy mod active.
For COc1ccc(N=c2oc3c(OC)cccc3cc2C(=O)NCc2ccco2)c(OC)c1 the results were PERK inh 0, HKDC1 inhibitor 0, Dynein transport 1.5, HSV replic up inactive, TbHK1 inh -22 and Autophagy mod active.
For Cc1cc(NC(=O)COc2cccc(Oc3ccccc3)c2)no1 the results were PERK inh 2, HKDC1 inhibitor -2, Dynein transport -1.2, HSV replic up inactive, TbHK1 inh -5 and Autophagy mod active.
Screening COCCN(Cc1ccccc1)C(=O)c1ccc(C(=O)c2ccccc2)cc1 returned HKDC1 inhibitor 2.

Assay outcomes: PubChem, several laboratories
